For 65 compounds, MIC80 results are on record in ChEMBL document CHEMBL3102843, “Synthesis and antifungal activity of substituted 2,4,6-pyrimidinetrione carbaldehyde hydrazones” (Bioorg Med Chem, 2014).

For orientation: MIC80 means an inhibitory concentration at the 80% level, which refers to growth in some studies and to a panel of isolates in others.

One assay has as its system Candida albicans. The experiment in a line: Antifungal activity against Candida albicans ATCC 10231 after 48 to 72 hrs by broth microdilution method. The class given is functional. An outline of the steps:
(§1)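 Broth microdilution per NCCLS. Organisms were subcultured on Sabouraud agar. Inoculum was 5–7 colonies from YM agar in sterile water, adjusted to 0.5 McFarland at 530 nm (1–5×10⁶ cells/mL stock), held 30 min at RT, then diluted 1:50 in HEPES-buffered RPMI 1640. DMSO stocks were twofold-diluted, with final DMSO ≤1%. Plates ran 48–72 h at 35 °C, humid. MIC is the lowest concentration giving ≥80% growth reduction vs drug-free wells, scored visually. Fluconazole or amphotericin B ran as drug control.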
On the technique in general: Dilution methods test growth across graded concentrations, often in twofold steps.

In a further assay the test system is Nakaseomyces glabratus. The experiment in a line: Antifungal activity against Candida glabrata ATCC 48435 after 48 to 72 hrs by broth microdilution method. It counts as functional. An outline of the steps: as §1

In brackets after ≈: the same amount, converted by molar mass. Activity calls are given as the source filed them. How the calls were made is not given here.

Turning to `COc1ccc(C(=O)N/N=C(\C)C2C(=O)N(C)C(=O)N(C)C2=O)cc1`, the MIC80 entry with Candida albicans and in the assay on Nakaseomyces glabratus was “inactive” throughout.

Take `C/C(=N\Nc1ccc([N+](=O)[O-])cc1[N+](=O)[O-])C1C(=O)NC(=O)NC1=O`: the MIC80 entry in the assay on Candida albicans and with Nakaseomyces glabratus was “inactive” throughout.

For the compound `COC(=O)N/N=C(\c1ccc(O)cc1)C1C(=O)N(C)C(=O)N(C)C1=O`, the MIC80 entry in the assay with Candida albicans and with Nakaseomyces glabratus was “inactive” in each case.

Take `CN1C(=O)C(=Cc2ccc(N(C)C)cc2)C(=O)N(C)C1=O`: the MIC80 entry in the assay with Candida albicans and in the assay on Nakaseomyces glabratus was “inactive” each time.

Consider `COC(=O)N/N=C/C1C(=O)NC(=O)NC1=O`, for which the MIC80 result with Candida albicans and with Nakaseomyces glabratus was “inactive” in each case.

`O=C1NC(=O)C(=Cc2cccc3ccccc23)C(=O)N1` registered an MIC80 with Candida albicans of 125 µg/mL (≈ 469 µM). In the assay on Nakaseomyces glabratus, the MIC80 result was “inactive”.

For `O=C1NC(=O)C(/C=N/c2ccc([N+](=O)[O-])cc2)C(=O)N1`, the MIC80 result in the assay with Candida albicans and with Nakaseomyces glabratus was “inactive” each time.

Turning to `O=C1NC(=O)C(=Cc2ccco2)C(=O)N1`, the MIC80 result with Candida albicans and in the assay with Nakaseomyces glabratus was “inactive” in each case.

As to `O=C1NC(=O)C(C(=NNc2ccc(C(=O)O)cc2)C2C(=O)NC(=O)NC2=O)C(=O)N1`, the MIC80 result in the assay with Candida albicans was “inactive”. In addition, the MIC80 in the assay on Nakaseomyces glabratus turned out to be 125 µg/mL (≈ 300 µM).

Take `CN/N=C/C1C(=O)NC(=O)NC1=O`: the MIC80 entry in the assay with Candida albicans and in the assay on Nakaseomyces glabratus was “inactive” each time.

As for `CN/N=C(\C)C1C(=O)N(C)C(=O)N(C)C1=O`, the MIC80 entry in the assay on Candida albicans and in the assay with Nakaseomyces glabratus was “inactive” in each case.

On to `O=C1NC(=O)C(/C=N/NC(=O)c2ccccc2)C(=O)N1`, for which the MIC80 result in the assay on Candida albicans and with Nakaseomyces glabratus was “inactive” in each case.

For the compound `COC(=O)N/N=C(\c1ccc([N+](=O)[O-])cc1)C1C(=O)NC(=O)NC1=O`, the MIC80 entry in the assay with Candida albicans and in the assay with Nakaseomyces glabratus was “inactive” throughout.

Regarding `C/C(=N\NS(=O)(=O)c1ccccc1)C1C(=O)NC(=O)NC1=O`, the MIC80 entry in the assay with Candida albicans and with Nakaseomyces glabratus was “inactive” each time.

As for `O=C1NC(=O)C(/C=N/c2nnc[nH]2)C(=O)N1`, the MIC80 result in the assay on Candida albicans and with Nakaseomyces glabratus was “inactive” each time.

Turning to `O=C1NC(=O)C(/C=N/c2ccccn2)C(=O)N1`, the MIC80 result in the assay with Candida albicans and with Nakaseomyces glabratus was “inactive” in each case.

Take `COc1ccc(C(=O)N/N=C(\C)C2C(=O)NC(=O)NC2=O)cc1`: the MIC80 result with Candida albicans and with Nakaseomyces glabratus was “inactive” throughout.

Turning to `CN1C(=O)C(/C=N/c2ccc([N+](=O)[O-])cc2)C(=O)N(C)C1=O`, the MIC80 entry in the assay with Candida albicans and with Nakaseomyces glabratus was “inactive” in each case.

`C/C(=N\c1ccccc1)C1C(=O)N(C)C(=O)N(C)C1=O`: the MIC80 entry in the assay with Candida albicans and in the assay with Nakaseomyces glabratus was “inactive” each time.

Turning to `Cc1ccc(S(=O)(=O)N/N=C/C2C(=O)N(C)C(=O)N(C)C2=O)cc1`, the MIC80 entry with Candida albicans and in the assay with Nakaseomyces glabratus was “inactive” in each case.

In the case of `C/C(=N\c1ccc(O)cc1)C1C(=O)N(C)C(=O)N(C)C1=O`, the MIC80 result with Candida albicans and in the assay with Nakaseomyces glabratus was “inactive” throughout.

As for `O=C1NC(=O)C(/C=N/NS(=O)(=O)c2ccccc2)C(=O)N1`, the MIC80 entry in the assay with Candida albicans and with Nakaseomyces glabratus was “inactive” throughout.

Compound `O=C1NC(=O)C(=C/C=C/c2ccccc2)C(=O)N1` displayed an MIC80 in the assay on Candida albicans of 62 µg/mL (≈ 256 µM). Further, the MIC80 result with Nakaseomyces glabratus was “inactive”.

For the compound `COC(=O)N/N=C/C1C(=O)N(C)C(=O)N(C)C1=O`, the MIC80 entry with Candida albicans and with Nakaseomyces glabratus was “inactive” in each case.

Take `CN1C(=O)C(/C=N/NS(=O)(=O)c2ccccc2)C(=O)N(C)C1=O`: the MIC80 result in the assay on Candida albicans and in the assay on Nakaseomyces glabratus was “inactive” in each case.

`O=C1NC(=O)C(/C=N/C2N=NN=N2)C(=O)N1`: the MIC80 result in the assay with Candida albicans and with Nakaseomyces glabratus was “inactive” each time.

With `COc1ccc(C=C2C(=O)N(C)C(=O)N(C)C2=O)cc1`, the MIC80 entry in the assay on Candida albicans and in the assay with Nakaseomyces glabratus was “inactive” in each case.

On to `CN1C(=O)C(/C=N/c2ccccc2)C(=O)N(C)C1=O`, for which the MIC80 result with Candida albicans and in the assay with Nakaseomyces glabratus was “inactive” each time.

As to `COC(=O)N/N=C(\C)C1C(=O)NC(=O)NC1=O`, the MIC80 result in the assay on Candida albicans and in the assay on Nakaseomyces glabratus was “inactive” each time.

Regarding `O=C1NC(=O)C(/C=N/Nc2ccccc2)C(=O)N1`, the MIC80 was 4 µg/mL (≈ 16.2 µM) against Candida albicans and 2 µg/mL (≈ 8.12 µM) in the assay on Nakaseomyces glabratus.

In the case of `O=C1NC(=O)C(/C=N/c2cccc(O)c2)C(=O)N1`, the MIC80 entry in the assay on Candida albicans and with Nakaseomyces glabratus was “inactive” throughout.

In the case of `O=C1NC(=O)C(/C=N/c2ccncc2)C(=O)N1`, the MIC80 entry in the assay on Candida albicans and in the assay on Nakaseomyces glabratus was “inactive” each time.

As to `C/C(=N\NC(=O)c1ccccc1)C1C(=O)NC(=O)NC1=O`, the MIC80 result in the assay on Candida albicans and in the assay with Nakaseomyces glabratus was “inactive” throughout.

Take `COc1ccc(C=C2C(=O)N(C)C(=O)N(C)C2=O)c(OC)c1OC`: the MIC80 result with Candida albicans and in the assay with Nakaseomyces glabratus was “inactive” in each case.

Turning to `O=C1NC(=O)C(/C(=N/Nc2ccc([N+](=O)[O-])cc2[N+](=O)[O-])c2ccccc2)C(=O)N1`, the MIC80 entry in the assay on Candida albicans and in the assay on Nakaseomyces glabratus was “inactive” each time.

Take `COc1ccc(/C(=N\CCCCCC(=O)O)C2C(=O)NC(=O)NC2=O)cc1`: the MIC80 result in the assay with Candida albicans and with Nakaseomyces glabratus was “inactive” in each case.

As to `CN1C(=O)C(=C/C=C/c2ccccc2)C(=O)N(C)C1=O`, the MIC80 worked out at 62 µg/mL (≈ 229 µM) with Candida albicans and 125 µg/mL (≈ 462 µM) in the assay with Nakaseomyces glabratus.

Regarding `C/C(=N\c1ccncc1)C1C(=O)N(C)C(=O)N(C)C1=O`, the MIC80 entry in the assay with Candida albicans and in the assay on Nakaseomyces glabratus was “inactive” each time.

With `CN1C(=O)C(/C=N/c2ccncc2)C(=O)N(C)C1=O`, the MIC80 result with Candida albicans and with Nakaseomyces glabratus was “inactive” each time.

Consider `O=C1NC(=O)C(=Cc2ccccc2O)C(=O)N1`, for which the MIC80 entry in the assay with Candida albicans was “inactive”. Further, the MIC80 against Nakaseomyces glabratus turned out to be 8 µg/mL (≈ 34.5 µM).

As to `O=C1NC(=O)N(c2ccccc2)C(=O)/C1=C\c1ccc(O)cc1`, the MIC80 entry in the assay on Candida albicans and in the assay with Nakaseomyces glabratus was “inactive” in each case.

Regarding `COC(=O)N/N=C(\C)C1C(=O)N(C)C(=O)N(C)C1=O`, the MIC80 result in the assay with Candida albicans and in the assay on Nakaseomyces glabratus was “inactive” in each case.

As to `O=C1NC(=O)C(/C=N/n2cnnc2)C(=O)N1`, the MIC80 entry with Candida albicans and in the assay with Nakaseomyces glabratus was “inactive” each time.

With `CN1C(=O)C(/C=N/c2nnc[nH]2)C(=O)N(C)C1=O`, the MIC80 result in the assay on Candida albicans and in the assay with Nakaseomyces glabratus was “inactive” each time.

Take `O=C1NC(=O)C(/C=N/c2ccc(O)cc2)C(=O)N1`: the MIC80 result in the assay on Candida albicans and in the assay with Nakaseomyces glabratus was “inactive” throughout.

With `N/N=C/C1C(=O)NC(=O)NC1=O`, the MIC80 worked out at 125 µg/mL (≈ 735 µM) in the assay with Candida albicans and 16 µg/mL (≈ 94 µM) against Nakaseomyces glabratus.

For the compound `COc1cc(OC)c(C=C2C(=O)N(C)C(=O)N(C)C2=O)c(OC)c1`, the MIC80 entry in the assay with Candida albicans and in the assay with Nakaseomyces glabratus was “inactive” throughout.

As for `O=C1NC(=O)C(=Cc2ccc3ccccc3c2)C(=O)N1`, the MIC80 in the assay on Candida albicans was found to be 125 µg/mL (≈ 469 µM). In the assay on Nakaseomyces glabratus, the MIC80 entry is “inactive”.

Consider `O=C1NC(=O)N(c2ccccc2)C(=O)C1/C(=N/Nc1ccc([N+](=O)[O-])cc1[N+](=O)[O-])c1ccccc1` (stereo not given), for which the MIC80 entry with Candida albicans and in the assay with Nakaseomyces glabratus was “inactive” throughout.

Turning to `COc1ccc(/N=C(\C)C2C(=O)N(C)C(=O)N(C)C2=O)cc1`, the MIC80 result in the assay with Candida albicans and with Nakaseomyces glabratus was “inactive” in each case.

As to `CN1C(=O)C(/C=N/NC(=O)c2ccccc2)C(=O)N(C)C1=O`, the MIC80 result in the assay on Candida albicans and with Nakaseomyces glabratus was “inactive” each time.

With `C/C(=N\NS(=O)(=O)c1ccccc1)C1C(=O)N(C)C(=O)N(C)C1=O`, the MIC80 entry with Candida albicans and with Nakaseomyces glabratus was “inactive” throughout.

With `O=C1NC(=O)C(/C=N/c2ccccc2)C(=O)N1`, the MIC80 result in the assay on Candida albicans and in the assay with Nakaseomyces glabratus was “inactive” in each case.

On to `CN1C(=O)C(/C=N/C2N=NN=N2)C(=O)N(C)C1=O`, for which the MIC80 entry in the assay with Candida albicans and in the assay with Nakaseomyces glabratus was “inactive” throughout.

For the compound `C/C(=N\Nc1ccc([N+](=O)[O-])cc1)C1C(=O)NC(=O)N(c2ccccc2)C1=O` (stereo not given), the results for the MIC80 in the assay with Candida albicans and against Nakaseomyces glabratus were 31.5 µg/mL (≈ 82.6 µM) and 16 µg/mL (≈ 42 µM), respectively.

`C/C(=N\Nc1ccccc1)C1C(=O)NC(=O)NC1=O`: the MIC80 in the assay on Candida albicans and in the assay with Nakaseomyces glabratus was 2 µg/mL (≈ 7.68 µM) throughout.

On to `O=C1NC(=O)C(/C=N/Nc2ccc([N+](=O)[O-])cc2[N+](=O)[O-])C(=O)N1`, for which, in the assay on Candida albicans, the MIC80 result was “inactive”. In the assay on Nakaseomyces glabratus, the MIC80 came to 125 µg/mL (≈ 372 µM).

Regarding `O=C1NC(=O)C(=Cc2ccoc2)C(=O)N1`, the MIC80 entry with Candida albicans and with Nakaseomyces glabratus was “inactive” in each case.

As for `C/C(=N\NC(=O)c1ccccc1)C1C(=O)N(C)C(=O)N(C)C1=O`, the MIC80 result in the assay with Candida albicans and in the assay on Nakaseomyces glabratus was “inactive” each time.

On to `C/C(=N\N)C1C(=O)NC(=O)NC1=O`, for which the MIC80 result in the assay on Candida albicans and in the assay on Nakaseomyces glabratus was “inactive” each time.

In the case of `COc1ccc(/N=C/C2C(=O)NC(=O)NC2=O)cc1`, the MIC80 result in the assay on Candida albicans and with Nakaseomyces glabratus was “inactive” each time.

Turning to `O=C1NC(=O)C(=Cc2ccccc2)C(=O)N1`, the MIC80 entry in the assay on Candida albicans and in the assay on Nakaseomyces glabratus was “inactive” each time.

Turning to `CN(C)c1ccc(C=C2C(=O)NC(=O)NC2=O)cc1`, the MIC80 against Candida albicans was determined as 62 µg/mL (≈ 239 µM). In addition, in the assay with Nakaseomyces glabratus, the MIC80 result was “inactive”.

As to `CCCCN1C(=O)NC(=O)C(/C(=N/Nc2ccc([N+](=O)[O-])cc2[N+](=O)[O-])c2ccccc2)C1=O` (stereo not given), the MIC80 entry with Candida albicans and with Nakaseomyces glabratus was “inactive” each time.

As to `C/C(=N\c1ccncc1)C1C(=O)NC(=O)NC1=O`, the MIC80 result in the assay with Candida albicans and in the assay on Nakaseomyces glabratus was “inactive” throughout.
